In brackets after ≈: the same amount, converted by molar mass.
What was measured:
[1] = n-octanol-water partition co-efficient, log P of the compound after 24 hrs by HPLC analysis; format: physicochemical
[2] = Solubility of the compound in phosphate buffer at pH 7.4 by HPLC-UV method; format: physicochemical
In short: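 Compound stock was 10 mg/mL in DMSO. It was diluted into pH 7.4 phosphate buffer to a final 1% DMSO and stirred 4 h at room temperature, then spun at 10,000 rpm for 5 min. The saturated supernatant was read by HPLC-UV at 254 nm on a C18 column with a MeOH/water gradient. Concentration was taken from an acetonitrile standard curve spanning 0.20–50 µg/mL. Samples were run in triplicate.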

[3] = biological target: T1, Tyrosine-protein kinase Mer (Homo sapiens, UniProt Q12866); assay: Inhibition of MERTK (unknown origin) using EFPIYDFLPAKKK-CONH2 as substrate and ATP after 180 mins by microfluidic capillary electrophoresis method
T1 sequence (Q12866 whole entry): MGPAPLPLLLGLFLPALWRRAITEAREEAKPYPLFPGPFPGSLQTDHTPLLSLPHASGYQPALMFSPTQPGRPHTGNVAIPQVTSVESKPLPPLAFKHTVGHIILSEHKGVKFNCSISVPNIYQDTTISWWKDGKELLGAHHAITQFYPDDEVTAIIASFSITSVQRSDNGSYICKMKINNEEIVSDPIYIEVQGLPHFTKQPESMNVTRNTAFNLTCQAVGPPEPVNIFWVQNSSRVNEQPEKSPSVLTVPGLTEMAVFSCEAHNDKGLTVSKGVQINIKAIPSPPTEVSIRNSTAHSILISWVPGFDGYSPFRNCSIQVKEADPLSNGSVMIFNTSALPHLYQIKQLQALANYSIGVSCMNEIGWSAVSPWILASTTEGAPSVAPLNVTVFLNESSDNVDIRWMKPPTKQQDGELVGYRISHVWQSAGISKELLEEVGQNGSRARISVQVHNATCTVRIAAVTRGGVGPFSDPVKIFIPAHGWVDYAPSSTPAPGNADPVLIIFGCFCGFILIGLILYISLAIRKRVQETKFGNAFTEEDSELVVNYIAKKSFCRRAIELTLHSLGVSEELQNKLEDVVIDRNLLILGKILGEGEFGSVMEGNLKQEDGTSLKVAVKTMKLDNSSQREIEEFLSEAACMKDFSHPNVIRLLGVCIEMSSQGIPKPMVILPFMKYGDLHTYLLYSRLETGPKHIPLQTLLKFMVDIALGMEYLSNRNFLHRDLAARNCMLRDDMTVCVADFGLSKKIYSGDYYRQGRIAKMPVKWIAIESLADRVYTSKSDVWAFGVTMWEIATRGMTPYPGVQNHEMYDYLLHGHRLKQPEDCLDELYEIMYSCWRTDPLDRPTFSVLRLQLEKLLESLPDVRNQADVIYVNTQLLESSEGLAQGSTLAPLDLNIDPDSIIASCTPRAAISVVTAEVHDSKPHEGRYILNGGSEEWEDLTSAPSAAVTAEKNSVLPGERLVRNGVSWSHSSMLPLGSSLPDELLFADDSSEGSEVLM

[4] = test system: KB; assay: Antiproliferative activity against human KB cells after 48 hrs by SRB method; format: functional
[5] = Antiproliferative activity against human KBVIN cells after 48 hrs by SRB method; format: functional
[6] = test system: A549; assay: Antiproliferative activity against human A549 cells after 48 hrs by SRB method; format: functional; conditions: A549, 48 h
[7] = Antiproliferative activity against human DU145 cells after 48 hrs by SRB method; format: functional; conditions: DU-145, 48 h

logP [1]	solubility [2]	IC50 [3]	Compound	other results
> 5	1.11 µg/mL (≈ 3.19 µM)	–	COc1ccc(N(C)c2nc(NC3CCCC3)c3ccccc3n2)cc1	–
> 5	3.43 µg/mL (≈ 10.6 µM)	–	CCCNc1nc(N(C)c2ccc(OC)cc2)nc2ccccc12	–
–	–	> 30 µM	Nc1ccc(Nc2nc(N3CCOCC3)c3ccccc3n2)cc1	–
2.54	95.6 µg/mL (≈ 295 µM)	–	COc1ccc(Nc2nc(NCCCO)c3ccccc3n2)cc1	–
> 5	4.36 µg/mL (≈ 14.1 µM)	–	CCCNc1nc(Nc2ccc(OC)cc2)nc2ccccc12	–
–	–	–	CC(=O)O[C@H]1C(=O)[C@@]2(C)[C@H]([C@H](OC(=O)c3ccccc3)[C@]3(O)C[C@H](OC(=O)[C@H](O)[C@@H](NC(=O)c4ccccc4)c4ccccc4)C(C)=C1C3(C)C)[C@]1(OC(C)=O)CO[C@@H]1C[C@@H]2O [PACLITAXEL]	GI50 [4]: 0.0026 µM; GI50 [5]: 0.948 µM; GI50 [6]: 0.0049 µM
> 5	10.4 µg/mL (≈ 31.1 µM)	–	COc1ccc(Nc2nc(NC3CCCC3)c3ccccc3n2)cc1	–
3.21	6.61 µg/mL (≈ 23.6 µM)	–	CNc1nc(Nc2ccc(OC)cc2)nc2ccccc12	–
–	–	> 30 µM	Fc1ccc(Nc2nc(N3CCOCC3)c3ccccc3n2)cc1	–
2.84	7.52 µg/mL (≈ 23.5 µM)	–	N#Cc1ccc(Nc2nc(NCCCO)c3ccccc3n2)cc1	–
> 5	1.54 µg/mL (≈ 4.78 µM)	–	Fc1ccc(Nc2nc(NC3CCCC3)c3ccccc3n2)cc1	–
–	–	> 30 µM	OCCCNc1nc(Nc2ccc(F)cc2)nc2ccccc12	GI50 [6]: 19.3 µM; GI50 [7]: 20.6 µM
–	–	> 30 µM	COc1ccc(N(C)c2nc(NCC3CCOCC3)c3ccccc3n2)cc1	–
–	–	> 30 µM	COc1ccc(N(C)c2nc(N3CCOCC3)c3ccccc3n2)cc1	–
3.95	3.1 µg/mL (≈ 9.68 µM)	–	Oc1ccc(Nc2nc(NC3CCCC3)c3ccccc3n2)cc1	–
–	–	> 30 µM	Nc1ccc(Nc2nc(NCCCO)c3ccccc3n2)cc1	GI50 [6]: 17.1 µM; GI50 [7]: 20.8 µM
–	–	> 30 µM	N#Cc1ccc(Nc2nc(NC3CCCC3)c3ccccc3n2)cc1	GI50 [6]: > 31.3 µM; GI50 [7]: > 31.3 µM

From ChEMBL document CHEMBL3808351, “Synthesis, biological evaluation, and physicochemical property assessment of 4-substituted 2-phenylaminoquinazolines as Mer tyrosine kinase inhibitors” (Bioorg Med Chem, 2016)
